This passage reports IC50 and inhibition results from PubChem BioAssay AID488828 (Molecular Libraries Program, Specialized Chemistry Center, …, 2010).

Molecules are shown by their SMILES. pIC50: −log10 of the molar value. Calls of active or inactive are those of the source.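 How the source made its calls: active means IC50 at or below 10 µM; inactive means the rest.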

For one experiment, the target named is Transitional endoplasmic reticulum ATPase (Homo sapiens) (UniProt P55072). Briefly: inhibition of purified VCP ATP hydrolysis – biochemical, hit optimization round 2, SAR follow-up (AID 488828). Conditions: purified p97 ATPase, Kinase-Glo ATP luminescence. An outline of the steps: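 System: human p97 ATPase / Medium: Tris buffer pH 7.4 with MgCl2 and EDTA / Also added: ATP substrate, 500 µM stock solution / Times: 10 min room-temperature enzyme–compound preincubation, 30 min 37 °C ATP reaction / Detection: Kinase-Glo Plus luminescence of residual ATP / Read-out basis: IC50, Langmuir fit of remaining activity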
Sequence of Transitional endoplasmic reticulum ATPase (Homo sapiens) (P55072 whole entry, looked up): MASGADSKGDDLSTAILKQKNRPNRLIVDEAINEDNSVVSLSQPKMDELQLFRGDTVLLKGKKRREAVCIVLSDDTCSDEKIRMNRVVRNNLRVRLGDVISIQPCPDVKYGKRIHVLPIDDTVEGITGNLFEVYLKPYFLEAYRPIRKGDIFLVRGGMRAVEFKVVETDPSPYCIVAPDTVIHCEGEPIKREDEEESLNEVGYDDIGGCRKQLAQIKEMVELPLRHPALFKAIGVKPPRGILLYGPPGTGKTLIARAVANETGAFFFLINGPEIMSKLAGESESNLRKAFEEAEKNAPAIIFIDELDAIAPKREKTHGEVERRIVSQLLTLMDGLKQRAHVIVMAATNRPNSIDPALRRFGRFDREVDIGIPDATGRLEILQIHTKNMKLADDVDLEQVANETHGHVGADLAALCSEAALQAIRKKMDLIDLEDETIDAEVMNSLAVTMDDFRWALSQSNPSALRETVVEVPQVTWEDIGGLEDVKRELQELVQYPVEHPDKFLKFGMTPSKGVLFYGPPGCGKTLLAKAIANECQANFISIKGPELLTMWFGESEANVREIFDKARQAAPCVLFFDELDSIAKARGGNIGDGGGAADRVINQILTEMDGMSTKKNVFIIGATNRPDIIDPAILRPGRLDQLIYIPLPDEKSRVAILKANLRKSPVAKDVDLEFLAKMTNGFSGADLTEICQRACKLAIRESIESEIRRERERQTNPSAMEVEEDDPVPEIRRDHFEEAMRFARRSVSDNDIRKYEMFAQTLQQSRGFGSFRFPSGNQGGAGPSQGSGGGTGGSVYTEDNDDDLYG
Regarding `Cc1ccccc1CNc1nc(Cl)nc2ccccc12`, the IC50 is > 30 µM (inactive).
For `c1ccc(Nc2nc(Nc3ccccc3)c3ccccc3n2)cc1`, the pIC50 is 5.59.
Turning to `Fc1ccccc1CNc1nc(Cl)nc2ccccc12`, the IC50 was > 30 µM (inactive).
In the case of `Cc1c(F)cccc1Nc1nc(NCc2ccccc2)c2ccccc2n1`, the pIC50 was 6.05.
Turning to `O=C(NCc1ccco1)c1cc(S(=O)(=O)N2CCOCC2)ccc1Cl`, the IC50 is > 30 µM (inactive).
The same measure, in the same setting: in the case of `Clc1ccc(CNc2nc(Cl)nc3ccccc23)cc1` it was > 30 µM (inactive); in that of `O=C1C(C=NCC2CCCO2)=C(O)c2ccccc21` (stereo unspecified), > 30 µM (inactive).
As to `Cc1ccc(Nc2nc(NCc3ccccc3)c3ccccc3n2)cc1F`, the pIC50 is 6.05.
Still for that read-out and setting: then `c1ccc(CNc2nc(N3CCOc4ccccc43)nc3ccccc23)cc1`, with 6.22.
Still for that read-out and setting: in the case of `Cc1cccc(CNc2nc(Nc3cccc(Cl)c3)nc3ccccc23)c1` it was 5.64.
Regarding `COc1cccc(CNc2nc(Cl)nc3ccccc23)c1`, the IC50 is > 30 µM (inactive).
For `Cc1ccc(Cl)cc1Nc1nc(NCc2ccccc2)c2ccccc2n1`, the pIC50 is 6.10.
Same read-out and setting: in the case of `Fc1ccc2c(NCc3ccccc3)nc(NCc3ccccc3)nc2c1` it was 5.59; in that of `Cc1c(Cl)cccc1Nc1nc(NCc2ccccc2)c2ccccc2n1`, 6.15.
As for `Clc1cccc(Nc2nc(NCc3ccccc3Br)c3ccccc3n2)c1`, the negative-log IC50 (pIC50) is 5.40.
Consider `Clc1ccc2nc(NCc3ccccc3)nc(NCc3ccccc3)c2c1`, for which the pIC50 was 5.80.
Take `c1ccc(CNc2nc(N3CCNc4ccccc43)nc3ccccc23)cc1`: the pIC50 is 6.40.
Turning to `COc1ccc(Nc2nc(NCc3ccccc3)c3ccccc3n2)cc1F`, the pIC50 was 6.05.
On the same count and under the same terms, in the case of `COc1ccccc1CNc1nc(Nc2cccc(Cl)c2)nc2ccccc12` it was 5.80; in that of `Fc1cccc(CNc2nc(Nc3cccc(Cl)c3)nc3ccccc23)c1`, 5.92.
On to `COc1ccc(CNc2nc(Nc3cccc(Cl)c3)nc3ccccc23)cc1`, for which the pIC50 was 5.64.
Still for that read-out and setting: then `O=[N+]([O-])c1cccc(Nc2nc(NCc3ccccc3)c3ccccc3n2)c1`, with 5.28.
With `Brc1ccc2c(NCc3ccccc3)nc(NCc3ccccc3)nc2c1`, the IC50 result is “inactive”.
In the case of `Cc1ccc2c(NCc3ccccc3)nc(NCc3ccccc3)nc2c1`, the pIC50 is 5.66.
With `Cc1ccccc1CNc1nc(Nc2cccc(Cl)c2)nc2ccccc12`, the pIC50 is 5.38.
On the same count and under the same terms, then `c1ccc(CNc2nc(N3CCc4ccccc43)nc3ccccc23)cc1`, with 5.70; and `Fc1ccccc1-c1nc(NCc2ccccc2)c2ccccc2n1`, with 5.96.
Consider `Clc1nc(NCc2ccc(Br)cc2)c2ccccc2n1`, for which the IC50 is > 30 µM (inactive).
In the case of `Clc1cccc(Nc2nc(NCc3cccc(Br)c3)c3ccccc3n2)c1`, the pIC50 is 5.43.
With `COc1ccccc1CNc1nc(Cl)nc2ccccc12`, the IC50 is > 30 µM (inactive).
For the compound `COc1cc2nc(NCc3ccccc3)nc(NCc3ccccc3)c2cc1OC`, the pIC50 is 5.36.
For the compound `Cc1ccc(CNc2nc(Cl)nc3ccccc23)cc1`, the IC50 is > 30 µM (inactive).
Still for that read-out and setting: in the case of `O=S(=O)(NC1CCCCC1)c1ccc(Br)cc1` it was > 30 µM (inactive).
For the compound `Fc1cccc2c(NCc3ccccc3)nc(NCc3ccccc3)nc12`, the pIC50 is 5.51.
As for `Clc1ccc(CNc2nc(Nc3cccc(Cl)c3)nc3ccccc23)cc1`, the pIC50 was 5.55.
For `CCOC(=O)NC(NC(=O)OCC)C(=O)c1ccc(F)cc1`, the IC50 was > 30 µM (inactive).
As for `FC(F)(F)c1ccc2c(NCc3ccccc3)nc(NCc3ccccc3)nc2c1`, the pIC50 is 5.04.
On the same count and under the same terms, in the case of `Cc1cc(F)cc(Nc2nc(NCc3ccccc3)c3ccccc3n2)c1` it was 6.15; in that of `Cc1ccc(F)cc1Nc1nc(NCc2ccccc2)c2ccccc2n1`, 6.10.
In the case of `Fc1cccc(CNc2nc(Cl)nc3ccccc23)c1`, the IC50 was > 30 µM (inactive).
Take `Clc1nc(NCc2ccccc2Cl)c2ccccc2n1`: the IC50 is > 30 µM (inactive).
On the same count and under the same terms, then `Clc1nc(NCc2cccc(Br)c2)c2ccccc2n1`, with > 30 µM (inactive).
In the case of `CC(C)Sc1oc(-c2ccco2)nc1S(=O)(=O)c1ccc(F)cc1`, the pIC50 is 5.52.
In the case of `Clc1cccc(CNc2nc(Cl)nc3ccccc23)c1`, the IC50 was > 30 µM (inactive).
For the compound `COc1ccc(CNc2nc(Cl)nc3ccccc23)cc1`, the IC50 is > 30 µM (inactive).
For the compound `COc1c(F)cccc1Nc1nc(NCc2ccccc2)c2ccccc2n1`, the pIC50 is 5.77.
For the compound `COc1c(Cl)cccc1Nc1nc(NCc2ccccc2)c2ccccc2n1`, the pIC50 was 6.05.
As to `CN1CCN(S(=O)(=O)c2ccc(NC(=O)c3cccc(S(=O)(=O)N4CCCC4)c3)cc2)CC1`, the IC50 is > 30 µM (inactive).
For the compound `COc1ccc(Nc2nc(Nc3ccc(OC)cc3)c3ccccc3n2)cc1`, the IC50 result is “inactive”.
On the same count and under the same terms, in the case of `O=C(C1CCCN(S(=O)(=O)c2cnc[nH]2)C1)N(CCc1ccccc1)Cc1ccccc1` (stereo unspecified) it was > 30 µM (inactive); in that of `CC1(C)N(O)CC(c2cccs2)=[N+]1[O-]`, > 30 µM (inactive).
The same measure, in the same setting: in the case of `Clc1nc(NCc2ccccc2Br)c2ccccc2n1` it was > 30 µM (inactive).
Turning to `Ic1cccc(Nc2nc(NCc3ccccc3)c3ccccc3n2)c1`, the pIC50 is 5.28.
On to `N#Cc1ccc2c(NCc3ccccc3)nc(NCc3ccccc3)nc2c1`, for which the IC50 result was “inactive”.
Consider `COc1ccc2c(NCc3ccccc3)nc(NCc3ccccc3)nc2c1`, for which the pIC50 was 5.24.
For `CC(=O)Nc1ccc(NC(=O)c2ccccc2F)cc1`, the IC50 was > 30 µM (inactive).
Consider `Brc1cccc2c(NCc3ccccc3)nc(NCc3ccccc3)nc12`, for which the pIC50 is 5.48.
Same read-out and setting: then `CCN(CC)c1ccc2cc(-c3nc4ccccc4[nH]3)c(=O)oc2c1`, with 5.85; and `Fc1ccc2nc(NCc3ccccc3)nc(NCc3ccccc3)c2c1`, with 5.33; and `Fc1ccc(CNc2nc(Nc3cccc(Cl)c3)nc3ccccc23)cc1`, with 5.82.
Same read-out and setting: then `c1ccc(CNc2nc(N3CCCc4ccccc43)nc3ccccc23)cc1`, with 5.36.
Take `Cc1cccc(CNc2nc(Cl)nc3ccccc23)c1`: the IC50 was > 30 µM (inactive).
As for `Cc1ccc(CNc2nc(Nc3cccc(Cl)c3)nc3ccccc23)cc1`, the pIC50 is 5.85.
The same measure, in the same setting: in the case of `Fc1cccc2nc(NCc3ccccc3)nc(NCc3ccccc3)c12` it was 5.92.
On to `COc1ccc(C)cc1NC(=O)c1[nH]c(C)c(C(C)=O)c1C`, for which the IC50 is > 30 µM (inactive).
For `COc1cccc(CNc2nc(Nc3cccc(Cl)c3)nc3ccccc23)c1`, the pIC50 was 6.00.
The same measure, in the same setting: then `Clc1cccc(Nc2nc(NCc3ccc(Br)cc3)c3ccccc3n2)c1`, with 5.13; and `Clc1cccc(Nc2nc(NCc3ccccc3Cl)c3ccccc3n2)c1`, with 5.33; and `COc1ccc(Cl)cc1Nc1nc(NCc2ccccc2)c2ccccc2n1`, with 5.96.
Same read-out and setting: in the case of `COc1ccc2nc(NCc3ccccc3)nc(NCc3ccccc3)c2c1` it was 5.12.
For `CC(C)(C)NC(=O)Nc1ccc2nccnc2c1`, the IC50 was > 30 µM (inactive).
Regarding `COc1cccc2c(NCc3ccccc3)nc(NCc3ccccc3)nc12`, the pIC50 was 6.22.
For `Fc1ccc(CNc2nc(Cl)nc3ccccc23)cc1`, the IC50 was > 30 µM (inactive).
Regarding `Clc1cccc2nc(NCc3ccccc3)nc(NCc3ccccc3)c12`, the negative-log IC50 (pIC50) was 5.66.
As to `Cc1ccc(C2=[N+]([O-])C3(CCCCC/C3=N\O)N(O)C2(C)C)o1` (stereo unspecified), the IC50 was > 30 µM (inactive).
For `Clc1ccc2c(NCc3ccccc3)nc(NCc3ccccc3)nc2c1`, the pIC50 was 5.26.
Same read-out and setting: in the case of `Clc1cccc(CNc2nc(Nc3cccc(Cl)c3)nc3ccccc23)c1` it was 5.30.
As for `CC(C)n1c2ccccc2c2nnc(SCC(=O)OCN3C(=O)c4ccccc4C3=O)nc21`, the IC50 was > 30 µM (inactive).
Consider `Fc1ccccc1CNc1nc(Nc2cccc(Cl)c2)nc2ccccc12`, for which the pIC50 was 5.74.
The same measure, in the same setting: in the case of `COc1ccc(F)cc1Nc1nc(NCc2ccccc2)c2ccccc2n1` it was 5.17.

The experiment is the same for the next values; noted with them: purified p97 ATPase, Kinase-Glo ATP luminescence; at 30 µM (top of the series).
For `Clc1ccc(Nc2nc(Nc3cccc(Cl)c3)nc3ccccc23)cc1`, the inhibition result was “inactive”.
